# According to ChEMBL document CHEMBL3994637, “Broad spectrum anti-infective properties of benzisothiazolones and the parallels in their anti-bacterial and anti-fungal effects” (Bioorg Med Chem Lett, 2017):
# Legend:
# Type in all cases: functional
# [1] = system: Staphylococcus aureus; experiment: Antibacterial activity against Staphylococcus aureus ATCC 25923 by broth microdilution method
# [2] = system: Staphylococcus aureus; experiment: Antibacterial activity against methicillin-resistant Staphylococcus aureus ATCC 700699 by broth microdilution method; details: Mu50
# [3] = system: Staphylococcus aureus; experiment: Antibacterial activity against Staphylococcus aureus ATCC 29213 by broth microdilution method
# [4] = system: Escherichia coli; experiment: Antibacterial activity against Escherichia coli ATCC 9637 by broth microdilution method; details: W
# Summary of the method: (§1)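 Bacteria were tested by the NCCLS method in Mueller Hinton broth, with gentamicin and norfloxacin as reference drugs.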
# [5] = system: Pseudomonas aeruginosa; experiment: Antibacterial activity against Pseudomonas aeruginosa ATCC BAA-427 by broth microdilution method; summary of the method: as §1
# [6] = system: Klebsiella pneumoniae; experiment: Antibacterial activity against Klebsiella pneumoniae ATCC 27736 by broth microdilution method; summary of the method: as §1
# [7] = system: Candida albicans; experiment: Anti-fungal activity against Candida albicans after 48 hrs by broth microdilution method
# [8] = system: Cryptococcus neoformans; experiment: Anti-fungal activity against Cryptococcus neoformans after 48 hrs by broth microdilution method
# [9] = system: Sporothrix schenckii; experiment: Anti-fungal activity against Sporothrix schenckii after 48 hrs by broth microdilution method
# [10] = system: Trichophyton mentagrophytes; experiment: Anti-fungal activity against Trichophyton mentagrophytes after 48 hrs by broth microdilution method
# [11] = system: Aspergillus fumigatus; experiment: Anti-fungal activity against Aspergillus fumigatus after 48 hrs by broth microdilution method
# [12] = system: Candida parapsilosis; experiment: Anti-fungal activity against Candida parapsilosis ATCC 22019 after 48 hrs by broth microdilution method; details: Lodderomyces parapsilosis, ATCC 22019, 48 h
# [13] = system: Plasmodium falciparum; experiment: Antimalarial activity against chloroquine-sensitive Plasmodium falciparum 3D7 after 72 hrs by SYBR Green-1 staining based fluorescence assay; details: 3D7, 72 h
Compound,IC50 [1] [µg/mL],MIC [1] [µg/mL],IC50 [2] [µg/mL],MIC [2] [µg/mL],IC50 [3] [µg/mL],MIC [3] [µg/mL],IC50 [4] [µg/mL],MIC [4] [µg/mL],IC50 [5] [µg/mL],MIC [5] [µg/mL],IC50 [6] [µg/mL],MIC [6] [µg/mL],MIC [7] [µg/mL],IC50 [8] [µg/mL],MIC [8] [µg/mL],IC50 [9] [µg/mL],MIC [9] [µg/mL],MIC [10] [µg/mL],MIC [11] [µg/mL],MIC [12] [µg/mL],other results
O=c1c2ccccc2sn1C1CCCCC1n1sc2ccccc2c1=O (configuration not stated),3.2,3.4,1.4,2.3,2.5,3.7,> 50,> 50,> 50,> 50,> 50,> 50,> 50,> 50,> 50,> 50,> 50,> 50,> 50,> 50,IC50 [7]: > 50 µg/mL; IC50 [10]: > 50 µg/mL; IC50 [11]: > 50 µg/mL; IC50 [12]: > 50 µg/mL; IC50 [13]: > 2000 nM
COC(=O)[C@H](C(C)C)n1sc2ccccc2c1=O,2.4,2.9,0.82,0.97,2.6,4.6,> 50,> 50,> 50,> 50,> 50,> 50,2.3,2.5,4.5,2.5,11.9,2.4,12.5,3.1,IC50 [7]: 1.2 µg/mL; IC50 [10]: 1.7 µg/mL; IC50 [12]: 1.6 µg/mL; IC50 [13]: > 2000 nM
O=c1c2ccccc2sn1Cc1ccc2c(c1)OCO2,2.2,2.6,0.6,1,1.9,2.5,> 50,> 50,> 50,> 50,> 50,> 50,0.7,0.8,0.8,0.3,0.5,1.5,1.7,> 50,IC50 [7]: 0.56 µg/mL; IC50 [11]: 1.5 µg/mL; IC50 [13]: > 2000 nM
CC(Cn1sc2ccccc2c1=O)n1sc2ccccc2c1=O (configuration not stated),6.1,12.4,1.5,2.6,2,4.1,> 50,> 50,> 50,> 50,> 50,> 50,3.1,1.61,1.67,3.7,6.6,4.3,12.5,> 50,IC50 [7]: 2.2 µg/mL; IC50 [12]: > 50 µg/mL; IC50 [13]: > 2000 nM
COC(=O)[C@H](C)NC(=O)[C@H](C)n1sc2ccccc2c1=O,3.6,7.5,3.6,7.5,3.5,5.6,> 50,> 50,> 50,> 50,> 50,> 50,> 50,> 50,> 50,> 50,> 50,> 50,> 50,> 50,IC50 [7]: > 50 µg/mL; IC50 [10]: > 50 µg/mL; IC50 [11]: > 50 µg/mL; IC50 [12]: > 50 µg/mL; IC50 [13]: > 2000 nM
COC(=O)[C@H](CC(C)C)n1sc2ccccc2c1=O,2.1,3.5,2.1,3.5,2.7,6.9,> 50,> 50,> 50,> 50,> 50,> 50,1.9,8.6,10.5,2.9,20.4,11.4,> 50,4.9,IC50 [7]: 1.5 µg/mL; IC50 [10]: 6.2 µg/mL; IC50 [12]: 2.4 µg/mL; IC50 [13]: > 2000 nM
C[C@@H](c1ccccc1)n1sc2ccccc2c1=O,6.8,10.2,1,1.9,4.6,8.5,> 50,> 50,> 50,> 50,> 50,> 50,1,1,2.9,0.4,1.6,0.4,6.5,2.1,IC50 [7]: 0.5 µg/mL; IC50 [10]: 0.7 µg/mL; IC50 [11]: 0.4 µg/mL; IC50 [12]: 0.7 µg/mL; IC50 [13]: > 2000 nM
COC(=O)[C@H](C)n1sc2ccccc2c1=O,2,3,0.84,0.87,6.4,8.4,> 50,> 50,> 50,> 50,> 50,> 50,2.7,1.4,2,2.9,12.2,12,25,12.5,IC50 [7]: 1.9 µg/mL; IC50 [10]: 11.4 µg/mL; IC50 [13]: > 2000 nM
CC(=O)Nc1ccccc1-n1sc2ccccc2c1=O,> 50,> 50,> 50,> 50,> 50,> 50,> 50,> 50,> 50,> 50,> 50,> 50,> 50,> 50,> 50,> 50,> 50,> 50,> 50,> 50,IC50 [7]: > 50 µg/mL; IC50 [10]: > 50 µg/mL; IC50 [11]: > 50 µg/mL; IC50 [12]: > 50 µg/mL; IC50 [13]: > 2000 nM
O=c1c2ccccc2sn1-c1ccccc1-n1sc2ccccc2c1=O,10,18,4.7,10.2,6.3,6.5,> 50,> 50,> 50,> 50,> 50,> 50,25,13.7,14.4,> 50,> 50,13.6,> 50,17.1,IC50 [7]: 14.2 µg/mL; IC50 [10]: 12.5 µg/mL; IC50 [11]: > 50 µg/mL; IC50 [12]: 15.2 µg/mL; IC50 [13]: > 2000 nM
GENTAMICIN,,6.25,,> 50,,0.78,,6.25,,> 50,,0.78,,,,,,,,,
O=c1c2ccccc2sn1C1CCCCC1,6.8,9.8,1,2.5,4.6,7.1,> 50,> 50,> 50,> 50,> 50,> 50,0.5,1,1.3,0.4,0.6,1,3.7,0.9,IC50 [10]: 0.7 µg/mL; IC50 [11]: 0.4 µg/mL; IC50 [12]: 0.7 µg/mL; IC50 [13]: > 2000 nM
O=c1c2ccccc2sn1CCn1sc2ccccc2c1=O,4.1,16.7,0.4,0.9,0.3,0.4,> 50,> 50,> 50,> 50,> 50,> 50,1.54,1.4,2.2,2.3,3.5,2.9,12.5,> 50,IC50 [7]: 1.51 µg/mL; IC50 [12]: > 50 µg/mL; IC50 [13]: > 2000 nM
OC(Cn1cncn1)(Cn1cncn1)c1ccc(F)cc1F [FLUCONAZOLE],,,,,,,,,,,,,1,,2,,2,> 32,> 32,2,
CC[C@H](C)[C@@H](C(=O)OC)n1sc2ccccc2c1=O,2,4.2,0.43,0.89,2.1,4.3,> 50,> 50,> 50,> 50,> 50,> 50,2.5,7.3,8.3,4.7,18.2,> 50,12.5,4.5,IC50 [7]: 1.6 µg/mL; IC50 [10]: > 50 µg/mL; IC50 [12]: 3.1 µg/mL; IC50 [13]: > 2000 nM
C[C@@H]1[C@H](O)[C@@H](C)/C=C/C=C/C=C/C=C/C=C/C=C/C=C/[C@H](O[C@@H]2O[C@H](C)[C@@H](O)[C@H](N)[C@@H]2O)C[C@@H]2O[C@](O)(C[C@@H](O)C[C@@H](O)[C@H](O)CC[C@@H](O)C[C@@H](O)CC(=O)O[C@H]1C)C[C@H](O)[C@H]2C(=O)O [AMPHOTERICIN B],,,,,,,,,,,,,0.016,,0.125,,0.25,0.25,0.5,0.016,
CCn1cc(C(=O)O)c(=O)c2cc(F)c(N3CCNCC3)cc21 [NORFLOXACIN],,0.39,,> 50,,0.78,,0.39,,> 50,,0.78,,,,,,,,,
